# Measurements published in PubChem BioAssay.
# Active and inactive are the calls of the source. Rule as the data show it, unless noted: active = inhibition above about 30%; inactive = the rest.
# How the values were obtained:
# [1] = reducers of endogenous Her2 protein level, primary screen, SKBR3 breast tumor cells, AlphaScreen, ATP viability (AID 461;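 active = Her2 level under about 52% in both replicate screens, with viability over 70% of control, limit read from the data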;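 as to Her2 level: lower value means less Her2 protein in the cells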;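 as to viability: percent of carrier control wells set as 100% viability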); details: 18-24 h, measured here: SKBR3 viability, ATP luminescence, at 10 µM
# [2] = molecular target: Receptor tyrosine-protein kinase erbB-2 (Homo sapiens) (UniProt P04626); experiment: as above; details: 18-24 h, at 10 µM, stronger effect = lower value
# [3] = SK-BR-3 cell growth inhibitors, pilot screen, 24 h, human (AID 572;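 active = viability at or below 10% of carrier control in both of two separate runs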;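 also: compound exposure lasted between 18 and 24 h rather than exactly 24 h; 100% = carrier-treated control wells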); details: SK-BR-3 viability, CellTiter-Glo luminescence, at 10 µM, stronger effect = lower value
# [4] = HUVEC growth inhibition – cell-based, human, primary screen (AID 575;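 active = viability at or below 30% in both replicate assays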;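 also: 100% = median of untreated cell wells with 0.1% DMSO on each plate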); details: HUVEC proliferation, CellTiter-Glo luminescence, 72 h; at 10 µM; stronger effect = lower value
# How it was run: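 Assay system: primary human umbilical vein endothelial cells / Buffer or medium: endothelial basal medium with 2% FBS plus growth supplements / Compound dosing: one dose, 10 µM final, 0.1% DMSO / Timing: 72 h treatment at 37 °C / Signal: CTG luminescence / Benchmarks: 32 DMSO-only cell-control wells (high), 32 MePR drug-control wells (low) per plate / Plate: collagen-coated 384-well format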
# [5] = growth inhibitors of H69AR lung tumor, primary screen, human, duplicate replicates (AID 580;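 active = viability at or under a set limit in both replicates, limit being median viability minus 3 SD, cut at about 48% in these data, passing the limit was not always enough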;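 also: 100% = mean luminescence of untreated wells and 0% = no signal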); details: H69AR lung tumor cells viability, ATP luminescence, 72 h; at 10 µM; stronger effect = lower value
# [6] = reversal of MRP1-mediated doxorubicin resistance, pilot screen, H69AR cells, doxorubicin co-treatment (AID 601;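 active = viability loss from added drug above about 55%, and viability with drug at most 40%, in both replicates, limit read from the data, passing the limit was not always enough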); details: CellTiter-Glo, 72 h, at 10 µM; for differential viability (reversal): stronger effect = higher value
# [7] = 384-well plate pilot, post-Golgi transport modulator project, inhibition of yeast transport mutant growth (AID 636; in the data active = inhibition above about 31%); details: absorbance 615 nm, about 18 h, stronger effect = higher value
# [8] = growth suppression of yeast trafficking mutant, preliminary HTS, modulators of trafficking downstream of Golgi apparatus project, 1536-format plate, OD 615 nm (AID 637); details: yeast transport mutant growth, absorbance 615 nm, 18 h; stronger effect = higher value
# [9] = H69AR cells + 2 uM doxorubicin, measured here: viability with 2 uM doxorubicin, stronger effect = lower value
# [10] = H69AR cells, compound alone cytotoxicity
# Receptor tyrosine-protein kinase erbB-2 (Homo sapiens), sequence (P04626 whole entry, looked up): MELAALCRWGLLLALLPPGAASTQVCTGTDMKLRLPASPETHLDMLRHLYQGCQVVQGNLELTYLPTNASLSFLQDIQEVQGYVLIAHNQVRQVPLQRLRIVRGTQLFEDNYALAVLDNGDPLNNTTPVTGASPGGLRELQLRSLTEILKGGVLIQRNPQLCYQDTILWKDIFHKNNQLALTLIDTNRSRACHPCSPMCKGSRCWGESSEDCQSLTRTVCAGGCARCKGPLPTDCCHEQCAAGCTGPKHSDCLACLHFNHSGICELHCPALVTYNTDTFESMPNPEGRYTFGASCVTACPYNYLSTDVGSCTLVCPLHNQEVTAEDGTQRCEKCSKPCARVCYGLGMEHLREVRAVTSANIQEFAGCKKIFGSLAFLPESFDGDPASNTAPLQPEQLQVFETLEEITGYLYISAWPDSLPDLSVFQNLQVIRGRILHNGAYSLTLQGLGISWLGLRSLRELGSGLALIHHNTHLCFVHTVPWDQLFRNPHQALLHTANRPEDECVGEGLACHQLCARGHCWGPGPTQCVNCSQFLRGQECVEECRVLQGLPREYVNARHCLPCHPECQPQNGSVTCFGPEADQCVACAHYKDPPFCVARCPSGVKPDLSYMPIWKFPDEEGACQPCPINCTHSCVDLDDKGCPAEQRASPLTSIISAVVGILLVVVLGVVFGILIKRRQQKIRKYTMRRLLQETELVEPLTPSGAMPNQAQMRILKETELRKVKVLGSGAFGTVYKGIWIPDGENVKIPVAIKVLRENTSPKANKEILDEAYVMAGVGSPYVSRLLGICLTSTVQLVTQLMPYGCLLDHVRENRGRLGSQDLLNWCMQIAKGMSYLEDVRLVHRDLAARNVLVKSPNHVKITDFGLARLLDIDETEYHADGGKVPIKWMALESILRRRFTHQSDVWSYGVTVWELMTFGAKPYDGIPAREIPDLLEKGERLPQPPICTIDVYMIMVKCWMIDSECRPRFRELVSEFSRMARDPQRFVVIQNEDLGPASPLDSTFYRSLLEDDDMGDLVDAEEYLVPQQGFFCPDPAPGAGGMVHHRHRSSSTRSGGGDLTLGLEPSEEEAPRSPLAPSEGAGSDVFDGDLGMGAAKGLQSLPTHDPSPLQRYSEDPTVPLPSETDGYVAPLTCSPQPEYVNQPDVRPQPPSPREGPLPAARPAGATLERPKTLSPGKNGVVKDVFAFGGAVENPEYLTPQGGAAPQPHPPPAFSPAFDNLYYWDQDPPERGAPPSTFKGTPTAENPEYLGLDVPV
SMILES,viability [1],Her2 level [2],viability [3],viability [4],viability [5],differential viability (reversal) ([6]; H69AR cells + 2 uM doxorubicin),"viability [6, 9]","viability [6, 10]",inhibition [7],inhibition [8]
O=C(OCC#CCSc1nc2ccccc2s1)c1ccco1,88%,90.5% (inactive),88% (inactive),74.7% (inactive),81.8% (inactive),1.8% (inactive),80%,81.8%,-2.34% (inactive),-10.8% (inactive)
COc1ccc(-n2c(COc3cccc(C)c3)nnc2SCC(=O)NCc2ccco2)cc1,126%,91% (inactive),126% (inactive),84.4% (inactive),85.4% (inactive),-10.3% (inactive),95.7%,85.4%,-2.84% (inactive),-1.43% (inactive)
O=C(CCCC(=O)OCC(=O)NC1CCCC1)Nc1ccccn1,95.5%,88% (inactive),95.5% (inactive),98.1% (inactive),96.9% (inactive),-6.12% (inactive),103%,96.9%,-6.8% (inactive),3.28% (inactive)
CCOC(=O)C1CCN(C(=O)COc2ccc(Cl)cc2Cl)CC1,109%,98% (inactive),109% (inactive),101% (inactive),96.2% (inactive),10.2% (inactive),86.1%,96.2%,-3.64% (inactive),-6.35% (inactive)
COCCn1c(=O)[nH]c2cc(C(=O)NCc3cccnc3)ccc2c1=O,89.5%,88.5% (inactive),89.5% (inactive),107% (inactive),97.9% (inactive),4.27% (inactive),93.6%,97.9%,-7.57% (inactive),1.17% (inactive)
CCN(CC)C(=O)CN(c1cc(Cl)ccc1OC)S(C)(=O)=O,95.5%,89.5% (inactive),95.5% (inactive),95.2% (inactive),102% (inactive),9.04% (inactive),93.3%,102%,-1.18% (inactive),-3.71% (inactive)
Cc1c(C(=O)OCC(C)(C)CN(C)C)oc2ccccc12,122%,95% (inactive),122% (inactive),101% (inactive),92.4% (inactive),8.07% (inactive),84.3%,92.4%,-6.8% (inactive),-4.6% (inactive)
CCCS(=O)(=O)Nc1c(C(=O)O)[nH]c2ccccc12,94.5%,93% (inactive),94.5% (inactive),83.9% (inactive),94.5% (inactive),-11.1% (inactive),106%,94.5%,-5.13% (inactive),-12.8% (inactive)
CCN(Cc1ccccc1)C(c1ccncc1)c1nnnn1C(C)(C)C (stereo not given),102%,76% (inactive),102% (inactive),99.5% (inactive),78.6% (inactive),-0.555% (inactive),79.1%,78.6%,-5.73% (inactive),4.26% (inactive)
C=CCOc1nc(N2CCCC2)nc(N2CCCC2)n1,89%,91% (inactive),89% (inactive),83.1% (inactive),92.7% (inactive),11.6% (inactive),81.1%,92.7%,-3.55% (inactive),-2% (inactive)
O=c1cc(COn2nnc3ccc(C(F)(F)F)cc32)nc2sccn12,89.5%,91.5% (inactive),89.5% (inactive),104% (inactive),85.7% (inactive),-19.7% (inactive),105%,85.7%,-1.71% (inactive),0.63% (inactive)
CC(C)Cn1c(CN(Cc2ccccc2)Cc2ccccc2)nc2c1c(=O)n(C)c(=O)n2C,85.5%,86.5% (inactive),85.5% (inactive),54.8% (inactive),90.1% (inactive),1.2% (inactive),88.9%,90.1%,-1.47% (inactive),3.93% (inactive)
CN(C)C(=O)CN(c1ccc(F)c(Cl)c1)S(C)(=O)=O,101%,111% (inactive),101% (inactive),92.7% (inactive),90.8% (inactive),-10.3% (inactive),101%,90.8%,-2.11% (inactive),-7.05% (inactive)
COC(=O)c1cc(-c2c(C)oc3cc(O)ccc3c2=O)c(C)o1,100%,90.5% (inactive),100% (inactive),91.3% (inactive),84.9% (inactive),-6.25% (inactive),91.1%,84.9%,-4.94% (inactive),-1.27% (inactive)
